Assay results from different studies.
Each line is one published result; the experiments were not run side by side.

| SMILES | cell line | observed | method | tested at | time | endpoint | value |
| --- | --- | --- | --- | --- | --- | --- | --- |
| CC(C)(O)[C@H]1CC[C@H](Nc2ccc3ncc(-c4cccc(C(F)(F)F)c4)n3n2)CC1 | UMUC3 | colony formation |  |  |  | EC50 | 2200 nM |
| Cc1ccc2c(c1)C(=NNc1nnc(Cc3ccccc3)c3ccccc13)C(=O)N2 | HT-29 | cell growth or viability |  | 30 µM |  | inhibition | 89.1% |
| Cc1c(NC(=O)c2ccc(C(C)(C)C)cc2)cccc1-c1cn(C)c(=O)c(Nc2ccc(C(=O)N3CCOCC3)cc2)n1 | U2932 | cell growth or viability |  |  | 48 h | GI50 | > 10000 nM |
| COc1ccc(-c2nc(NN=C3C(=O)Nc4ccc(Cl)cc43)c3ccccc3n2)cc1OC | HT-29 | cell growth or viability |  | 30 µM |  | inhibition | 5.3% |
| C=CC(=O)Nc1cccc(Nc2nc(Nc3ccc(OCCOC)cc3)ncc2F)c1 | U2932 | cell growth or viability |  |  | 48 h | GI50 | 4300 nM |
| CC(C)c1cc(C(=O)N2Cc3ccccc3C2)c(O)c2c1C(=NO)CC2 | UMUC3 | cell growth or viability | ATP luminescence |  | 72 h | IC50 | 51600 nM |
| Cc1c(-c2cccc(C(F)(F)F)c2)sc2[nH]c(=O)n([C@H](C)c3cccc4ccccc34)c(=O)c12 | NCI-H1650 | cell growth or viability | fluorescence | 10 µM |  | inhibition | > 80% |
| CCc1ccc(/C=N/n2c(C)nc3ccc(C)cc3c2=O)s1 | LoVo | cell growth or viability | LDH | 200 µg/mL | 24 h | viability | 89.5% |
| COc1ccc(-c2nc(NN=C3C(=O)Nc4ccc(Br)cc43)c3ccccc3n2)cc1OC | HT-29 | cell growth or viability |  | 10 µM |  | inhibition | 70.8% |
| Cc1cc(C)n(C(=S)[S][Au][PH](CCCCCC[PH]([Au][S]C(=S)n2nc(C)cc2C)(c2ccccc2)c2ccccc2)(c2ccccc2)c2ccccc2)n1 | TK-10 | cell growth or viability |  |  |  | GI50 | 1210 nM |
| Cc1nc2ccc(Cl)cc2c(=O)n1NC(=O)CCl | LoVo | cell growth or viability | LDH | 200 µg/mL | 24 h | viability | 89.5% |
| COc1cc([C@@H]2c3cc4c(cc3[C@@H](O[C@@H]3O[C@@H]5CO[C@@H](C)O[C@H]5[C@H](O)[C@H]3O)[C@H]3COC(=O)[C@H]23)OCO4)cc(OC)c1O | Caco-2 | cell growth or viability | MTS |  | 48 h | IC50 | 15300 nM |
| Cc1nc2ccc(Br)cc2c(=O)n1/N=C/c1ccc(C(=O)O)cc1 | LoVo | cell growth or viability | LDH | 200 µg/mL | 24 h | viability | 61.9% |
| COc1ccc(-c2ccc(-c3ccc(C(=N)N)nc3)s2)cc1 | TK-10 | cell growth or viability |  |  |  | GI50 | 1890 nM |
| CC(C)c1cc(C(=O)N2Cc3ccccc3C2)c(O)c2c1CCC2=O | UMUC3 | cell growth or viability | ATP luminescence |  | 72 h | IC50 | > 100000 nM |
| CC(C)C[C@H](NC(=O)[C@H](Cc1ccccc1)NC(=O)c1cnccn1)B(O)O | NCI-H1581 | cell growth or viability | ATP luminescence |  |  | IC50 | 16 nM |
| C/C=C/C[C@H](C)[C@@H](OC)[C@@H](C)[C@H](O)C[C@H]1OC(=O)C=C[C@H]1CC | A2780 | cell growth or viability | MTT |  | 48 h | GI50 | 41 nM |
